Reference: ChEMBL document CHEMBL4699430, “Continuous flow synthesis of lipophilic cations derived from benzoic acid as new cytotoxic chemical entities in human head and neck carcinoma cell lines” (RSC Med Chem, 2020)
Activity calls are given as the source filed them. The calls are words filed in the database; no cut-off is given here.

Tests used:
CAL-27 [1] = test: Induction of mitochondrial uncoupling in human CAL-27 cells assessed as oxygen consumption rate measured by Clark-type oxygen electrode method; settings: Mitochondria, dose microM 10-50
Procedure, shortened: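 Polarographic Clark-electrode assay on 5 × 10^6 trypsinised Cal-27 cells (cultured to 80% confluence). Cells held in 0.6 mL PBS, pH 7.4, at 25 °C with 8.3 mM L-glutamine. Respiration first inhibited with 2.5 μg/mL oligomycin, then compound added at increasing concentrations. OCR compared with full uncoupling by 0.133 μM CCCP.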

HEp-2 [2] = test: Induction of mitochondrial membrane potential loss in human Hep-2 cells at 2.5 to 30 uM by flow cytometry; settings: dose microM 2.5-30
CAL-27 [3] = test: Decrease in intracellular ATP levels in human CAL-27 cells at 10 to 50 uM incubated for 4 hrs by CellTiter-Glo luminescent assay; settings: dose microM 10-50, time 4.0 hrs
[4] = Selectivity index, ratio of IC50 for human OKF-6/TERT cells to IC50 for human SCC-15 cells after 48 hrs by MTT assay; format: toxicity; settings: OKF-6/TERT cells versus SCC-15 cells
Procedure, shortened: (§1)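 Selectivity index at 48 h is the ratio of the OKF-6/TERT IC50 to the tumour-line IC50. Each IC50 comes from a sigmoidal, variable-slope dose–response curve of the MTT viability assay (1 × 10^4 cells per well, 48 h exposure, absorbance at 570 nm).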

CAL-27 [5] = test: Induction of apoptosis in human CAL-27 cells assessed as increase in caspase 3 activity at 2.5 to 5 uM incubated for 24 hrs by flow cytometry; format: functional, cell-based; settings: dose 2.5 µM
Procedure, shortened: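 Cal-27 cells seeded at 5 × 10^5 per well and grown 24 h at 37 °C, then exposed to two concentrations for 24 h. Cells fixed and permeabilised 30 min at 4 °C in the dark, stained 30 min with PE anti-active caspase-3 antibody, and read by flow cytometry at 488 ex/617 em.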

CAL-27 [6] = test: Induction of apoptosis in human CAL-27 cells at 2.5 uM incubated for 48 hrs by annexin-V FITC and PI staining based flow cytometric analysis; format: functional, cell-based
Procedure, shortened: (§2)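 Cells at 1 × 10^5 per mL exposed to 2.5 μM compound for 48 h at 37 °C in 5% CO2, with 10 μM staurosporine as positive control. Cells stained 5 min at room temperature with annexin V-FITC (488/530) and PI (488/575) in binding buffer; 10 000 events recorded by flow cytometry. Mean ± SD of at least three experiments; ANOVA with Bonferroni post-test.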

HEp-2 [7] = test: Decrease in intracellular ATP levels in human Hep-2 cells at 10 to 50 uM incubated for 4 hrs by CellTiter-Glo luminescence assay; settings: dose microM 10-50, time 4.0 hrs
[8] = Cytotoxicity against human OKF-6/TERT cells assessed as reduction in cell viability measured after 48 hrs by MTT assay; format: cell-based; settings: OKF6, 48 h
Procedure, shortened: (§3)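 Cells seeded at 1 × 10^4 per well and left 24 h, then exposed to increasing concentrations for 24, 48 or 72 h. After two PBS washes, 0.5 mg/mL MTT applied for 2 h. Formazan dissolved in DMSO and absorbance read at 570 nm. IC50 taken from a variable-slope dose–response curve.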

[9] = Selectivity index, ratio of IC50 for human OKF-6/TERT cells to IC50 for human CAL27 cells after 48 hrs by MTT assay; format: toxicity; settings: OKF-6/TERT cells versus CAL27 cells, read-out: Ratio IC50; procedure, shortened: as §1
SCC-15 = test: Cytotoxicity against human SCC-15 cells assessed as reduction in cell viability measured after 48 hrs by MTT assay; format: functional, cell-based; settings: SCC-15, 48 h; procedure, shortened: as §3
CAL-27 [10] = test: Induction of mitochondrial membrane potential loss in human CAL-27 cells at 2.5 to 30 uM by flow cytometry; settings: dose microM 2.5-30
HEp-2 [11] = test: Cytotoxicity against human HEp-2 cells assessed as reduction in cell viability measured after 48 hrs by MTT assay; format: functional, cell-based; settings: HEp-2, 48 h; procedure, shortened: as §3
CAL-27 [12] = test: Anticlonogenic activity against human CAL-27 cells assessed as reduction in colony formation incubated for 24 hrs followed supplementation with fresh medium without compound measured after 120 hrs by colony formation assay; format: functional, cell-based
Procedure, shortened: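 Cal-27 cells, 1 × 10^3 per well, grown 24 h at 37 °C in 5% CO2, then exposed 24 h to a range of concentrations. Medium then replaced with compound-free medium and growth continued 120 h. Colonies stained 30 min with crystal violet (0.5% in methanol), photographed and counted. Three independent experiments; ANOVA with Bonferroni post-test.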

[13] = Selectivity index, ratio of IC50 for human OKF-6/TERT cells to IC50 for human HEp-2 cells after 48 hrs by MTT assay; format: toxicity; settings: OKF-6/TERT cells versus HEp-2 cells; procedure, shortened: as §1
HEp-2 [14] = test: Induction of apoptosis in human Hep-2 cells at 2.5 uM incubated for 48 hrs by annexin-V FITC and PI staining based flow cytometric analysis; format: functional, cell-based; procedure, shortened: as §2
CAL-27 [15] = test: Cytotoxicity against human CAL-27 cells assessed as reduction in cell viability measured after 48 hrs by MTT assay; format: functional, cell-based; settings: CAL-27, 48 h; procedure, shortened: as §3
CAL-27 [16] = test: Uncoupling of mitochondrial oxidative phosphorylation in human CAL-27 cells assessed as increase in oxygen consumption rate by Clark electrode based assay; settings: Mitochondria

With `O=C(OCCCCCCCCCC[P+](c1ccccc1)(c1ccccc1)c1ccccc1)c1cc(O)ccc1O` as the compound, how does the Activity (CAL-27 [1]) read?
The Activity was “Dose-dependent effect”.

And the Activity (HEp-2 [2])?
The Activity was “Active”.

And the Activity (CAL-27 [3])?
Its Activity is “Active”.

What about the selectivity ratio at 48 h ([4]; read-out: Ratio IC50) of the same compound?
The selectivity ratio at 48 h was 4.9.

What about the Activity (CAL-27 [5]) of the same compound?
The Activity was “Active”.

What about the Activity (CAL-27 [6]) of the same compound?
The Activity was “Active”.

What about the Activity (HEp-2 [7]) of the same compound?
Its Activity is “Active”.

And the IC50 [8]?
Its IC50 is 13.2 µM.

And the selectivity ratio at 48 h [9]?
The selectivity ratio at 48 h was 6.

And the IC50 (SCC-15)?
The IC50 was 2700 nM.

And the Activity (CAL-27 [10])?
Its Activity is “Active”.

What about the IC50 (HEp-2 [11]) of the same compound?
The IC50 was 5.66 µM.

What about the Activity (CAL-27 [12]) of the same compound?
Its Activity is “Dose-dependent effect”.

What about the selectivity ratio at 48 h ([13]; read-out: Ratio IC50) of the same compound?
The selectivity ratio at 48 h was 2.3.

What about the Activity (HEp-2 [14]) of the same compound?
Its Activity is “Active”.

What about the IC50 (CAL-27 [15]) of the same compound?
Its IC50 is 2200 nM.

Which results are given for `O=C(OCCCCCCCCCC[P+](c1ccccc1)(c1ccccc1)c1ccccc1)c1cccc(O)c1O`?
Activity (CAL-27 [1]): Dose-dependent effect; Activity (HEp-2 [2]): Active; Activity (CAL-27 [3]): Active; selectivity ratio at 48 h [4]: 4.9; Activity (CAL-27 [5]): Active; Activity (CAL-27 [6]): Active; Activity (HEp-2 [7]): Active; IC50 [8]: 7.5 µM; selectivity ratio at 48 h [9]: 4.7; IC50 (SCC-15): 2900 nM; Activity (CAL-27 [10]): Active; IC50 (HEp-2 [11]): 8.28 µM; Activity (CAL-27 [12]): Dose-dependent effect; selectivity ratio at 48 h [13]: 2.3; Activity (HEp-2 [14]): Active; IC50 (CAL-27 [15]): 1600 nM

For `O=C(OCCCCCCCCCC[P+](c1ccccc1)(c1ccccc1)c1ccccc1)c1ccccc1O`, which Activity (CAL-27 [1]) is on record?
Its Activity is “Dose-dependent effect”.

What about the Activity (HEp-2 [2]) of the same compound?
The Activity was “Active”.

And the selectivity ratio at 48 h ([4]; read-out: Ratio IC50)?
The selectivity ratio at 48 h was 4.

What about the Activity (CAL-27 [5]) of the same compound?
The Activity was “Active”.

And the Activity (CAL-27 [6])?
Its Activity is “Active”.

What about the Activity (HEp-2 [7]) of the same compound?
Its Activity is “Active”.

And the IC50 [8]?
The IC50 was 12.7 µM.

And the selectivity ratio at 48 h [9]?
The selectivity ratio at 48 h was 5.5.

And the IC50 (SCC-15)?
The IC50 was 3200 nM.

And the Activity (CAL-27 [10])?
The Activity was “Active”.

And the IC50 (HEp-2 [11])?
The IC50 was 4.28 µM.

And the Activity (CAL-27 [12])?
The Activity was “Dose-dependent effect”.

What about the selectivity ratio at 48 h ([13]; read-out: Ratio IC50) of the same compound?
The selectivity ratio at 48 h was 3.

And the Activity (CAL-27 [16])?
The Activity was “Active”.

And the Activity (HEp-2 [14])?
The Activity was “Active”.

What about the IC50 (CAL-27 [15]) of the same compound?
Its IC50 is 2300 nM.

With `O=C(OCCCCCCCCCC[P+](c1ccccc1)(c1ccccc1)c1ccccc1)c1cc(O)c(O)c(O)c1` as the compound, how does the Activity (CAL-27 [1]) read?
Its Activity is “Dose-dependent effect”.

And the Activity (HEp-2 [2])?
Its Activity is “Active”.

What about the selectivity ratio at 48 h ([4]; read-out: Ratio IC50) of the same compound?
Its selectivity ratio at 48 h is 4.4.

And the Activity (CAL-27 [5])?
The Activity was “Active”.

What about the Activity (CAL-27 [6]) of the same compound?
The Activity was “Active”.

What about the Activity (HEp-2 [7]) of the same compound?
Its Activity is “Active”.

And the IC50 [8]?
The IC50 was 13.1 µM.

What about the selectivity ratio at 48 h [9] of the same compound?
The selectivity ratio at 48 h was 3.8.

What about the IC50 (SCC-15) of the same compound?
The IC50 was 3000 nM.

What about the Activity (CAL-27 [10]) of the same compound?
Its Activity is “Active”.

What about the IC50 (HEp-2 [11]) of the same compound?
Its IC50 is 12.5 µM.

And the Activity (CAL-27 [12])?
Its Activity is “Dose-dependent effect”.

What about the selectivity ratio at 48 h ([13]; read-out: Ratio IC50) of the same compound?
The selectivity ratio at 48 h was 1.

What about the Activity (CAL-27 [16]) of the same compound?
Its Activity is “Active”.

What about the Activity (HEp-2 [14]) of the same compound?
The Activity was “Active”.

What about the IC50 (CAL-27 [15]) of the same compound?
The IC50 was 3400 nM.
